This note sets out measurements from ChEMBL document CHEMBL4014346, “Lead Optimization Generates CYP11B1 Inhibitors of Pyridylmethyl Isoxazole Type with Improved Pharmacological Profile for the Treatment of Cushing's Disease” (J Med Chem, 2017).

Series [1] deals with T1, Cytochrome P450 11B1, mitochondrial (Homo sapiens, UniProt P15538).
T1 sequence (P15538 whole entry): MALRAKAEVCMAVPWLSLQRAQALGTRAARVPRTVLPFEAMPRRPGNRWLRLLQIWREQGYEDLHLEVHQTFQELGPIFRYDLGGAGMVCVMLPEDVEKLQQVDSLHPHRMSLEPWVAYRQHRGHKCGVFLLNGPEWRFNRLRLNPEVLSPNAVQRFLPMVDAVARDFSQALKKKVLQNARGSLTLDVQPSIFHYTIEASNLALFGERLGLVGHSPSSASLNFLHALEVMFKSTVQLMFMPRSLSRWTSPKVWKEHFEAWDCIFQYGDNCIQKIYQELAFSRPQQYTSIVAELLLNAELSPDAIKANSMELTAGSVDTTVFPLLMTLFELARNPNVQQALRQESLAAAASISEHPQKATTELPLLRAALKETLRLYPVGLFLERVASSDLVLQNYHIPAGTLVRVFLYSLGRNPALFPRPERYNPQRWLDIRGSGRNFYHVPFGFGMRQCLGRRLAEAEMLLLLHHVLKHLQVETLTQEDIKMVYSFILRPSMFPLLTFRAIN
Kind of series: Inhibition of human CYP11B1 expressed in hamster V79MZ cells using [1,2-3H]-11-deoxycorticosterone as substrate after 6 hrs by HPLC analysis. In kind it is cell-based. In short, it runs like this: (§1)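 V79MZ cells expressing recombinant human CYP11B1 or CYP11B2, or rat CYP11B1, incubated with [1,2-³H]-11-deoxycorticosterone (100 nM) and inhibitor over a range of concentrations; ketoconazole as reference.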

Series [2] concerns the target T2, Cytochrome P450 11B1, mitochondrial (Rattus norvegicus, UniProt P15393).
T2 sequence (P15393 whole entry): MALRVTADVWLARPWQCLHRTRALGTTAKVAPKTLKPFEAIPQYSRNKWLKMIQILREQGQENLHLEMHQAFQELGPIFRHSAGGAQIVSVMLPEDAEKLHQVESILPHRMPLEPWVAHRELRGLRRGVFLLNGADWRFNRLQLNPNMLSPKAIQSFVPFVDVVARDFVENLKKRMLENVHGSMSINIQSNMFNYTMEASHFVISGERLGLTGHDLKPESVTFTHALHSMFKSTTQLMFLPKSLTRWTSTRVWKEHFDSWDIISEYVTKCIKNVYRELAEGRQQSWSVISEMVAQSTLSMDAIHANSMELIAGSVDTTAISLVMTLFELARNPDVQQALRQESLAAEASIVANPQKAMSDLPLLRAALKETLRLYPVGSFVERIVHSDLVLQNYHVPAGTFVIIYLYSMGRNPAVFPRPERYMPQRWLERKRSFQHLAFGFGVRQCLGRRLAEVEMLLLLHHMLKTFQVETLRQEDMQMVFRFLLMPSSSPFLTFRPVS
The experiment in a line: Inhibition of rat CYP11B1 expressed in hamster V79MZ cells using [1,2-3H]-11-deoxycorticosterone as substrate after 6 hrs by HPLC analysis. Type of series: cell-based. In short, it runs like this: as §1

The nature of series [3]: Half life in rat liver S9 fractions at 1 uM in presence of NADPH/UDPGA by LC-MS/MS analysis. Type of series: ADME, tissue-based. In short, it runs like this:
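Samples taken at 0, 5, 15 and 60 min, stopped with cold acetonitrile containing internal standard. Remaining parent measured by LC-MS/MS.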

The target in the next series is T3, CYP1A2 (Homo sapiens, UniProt P05177).
T3 sequence (P05177 whole entry): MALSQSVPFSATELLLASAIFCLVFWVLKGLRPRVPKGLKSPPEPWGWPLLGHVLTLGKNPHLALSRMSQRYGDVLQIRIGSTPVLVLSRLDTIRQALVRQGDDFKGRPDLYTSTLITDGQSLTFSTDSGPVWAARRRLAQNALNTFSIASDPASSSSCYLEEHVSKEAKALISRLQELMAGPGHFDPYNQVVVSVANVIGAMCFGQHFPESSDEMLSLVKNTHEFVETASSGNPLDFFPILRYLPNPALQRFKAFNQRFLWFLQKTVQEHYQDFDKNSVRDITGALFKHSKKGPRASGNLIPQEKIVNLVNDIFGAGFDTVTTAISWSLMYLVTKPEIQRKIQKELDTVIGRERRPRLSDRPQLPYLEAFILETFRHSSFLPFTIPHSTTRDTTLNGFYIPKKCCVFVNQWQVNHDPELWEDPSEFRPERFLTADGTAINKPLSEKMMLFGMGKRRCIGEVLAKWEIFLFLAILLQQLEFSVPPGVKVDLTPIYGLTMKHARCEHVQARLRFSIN
Kind of series: Inhibition of recombinant human CYP1A2 expressed in baculovirus infected insect cell microsomes at 1 uM relative to control. Type of series: ADME. In short, it runs like this: (§2)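 Recombinant human CYP1A2, 2B6, 2C9, 2C19, 2D6 and 3A4 in baculovirus-infected insect-cell microsomes, assayed per kit instructions; test compound at 1 µM, percent inhibition.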

The next series has as its target T4, CYP2B6 (Homo sapiens, UniProt P20813).
T4 sequence (P20813 whole entry): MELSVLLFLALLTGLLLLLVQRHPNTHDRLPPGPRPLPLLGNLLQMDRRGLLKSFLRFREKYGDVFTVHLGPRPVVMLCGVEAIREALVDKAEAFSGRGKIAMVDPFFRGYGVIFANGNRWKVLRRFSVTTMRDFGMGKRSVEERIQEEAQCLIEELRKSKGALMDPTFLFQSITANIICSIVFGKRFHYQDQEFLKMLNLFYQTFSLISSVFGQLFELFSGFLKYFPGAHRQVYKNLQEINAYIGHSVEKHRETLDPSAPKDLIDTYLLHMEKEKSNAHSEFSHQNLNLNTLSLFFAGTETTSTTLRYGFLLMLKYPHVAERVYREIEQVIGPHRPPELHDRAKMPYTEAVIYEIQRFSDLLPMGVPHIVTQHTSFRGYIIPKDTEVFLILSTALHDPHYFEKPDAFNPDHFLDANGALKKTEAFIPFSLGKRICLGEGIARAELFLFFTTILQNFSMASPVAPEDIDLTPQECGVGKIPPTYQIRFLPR
Kind of series: Inhibition of recombinant human CYP2B6 expressed in baculovirus infected insect cell microsomes at 1 uM relative to control. Type of series: ADME. The method, boiled down:
as §2

A further series addresses CYP2D6 (Homo sapiens, UniProt P10635). Kind of series: Inhibition of recombinant human CYP2D6 expressed in baculovirus infected insect cell microsomes at 1 uM relative to control. Type of series: ADME. In short, it runs like this:
as §2

Another series addresses CYP3A4 (Homo sapiens, UniProt P08684). Kind of series: Inhibition of recombinant human CYP3A4 expressed in baculovirus infected insect cell microsomes at 1 uM relative to control. Type of series: ADME. The method, boiled down: as §2
Series [4] deals with Salmonella typhimurium. Kind of series: Mutagenicity in Salmonella typhimurium TA98 up to 100 uM by Ames 2 assay. In kind it is toxicity. Particulars: salmonella enterica subsp. enterica serovar typhimurium. The method, boiled down:
(§3)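 AMES II kit with Salmonella typhimurium TA98 and TA7001–TA7006, run with or without rat liver S9 fraction according to the kit instructions.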

In series [5] the test system is Salmonella typhimurium. The experiment in a line: Mutagenicity in Salmonella typhimurium TA7001/7002/7003/7004/7005/7006 up to 100 uM by Ames 2 assay. Type of series: toxicity. The note with it: salmonella enterica subsp. enterica serovar typhimurium. The method, boiled down:
as §3

Series [6] can be described thus: Cmax in Sprague-Dawley rat at 5 mg/kg, iv administered as single dose by HPLC-MS/MS analysis. In kind it is ADME, organism-based. Details: dose 5 mg/kg, route intravenous. Particulars: in vivo. The method, boiled down: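 Female Sprague-Dawley rats (244–299 g), 2 animals; single iv dose in PEG300/ethanol/water (60/10/30), under 2% isoflurane anesthesia. Tail-vein blood taken into sodium citrate, plasma spun down, precipitated with acetonitrile containing diphenhydramine internal standard, analysed by HPLC-MS/MS with duplicate injections. Mean parameters from noncompartmental analysis.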

Sequence of CYP2D6 (P10635 whole entry): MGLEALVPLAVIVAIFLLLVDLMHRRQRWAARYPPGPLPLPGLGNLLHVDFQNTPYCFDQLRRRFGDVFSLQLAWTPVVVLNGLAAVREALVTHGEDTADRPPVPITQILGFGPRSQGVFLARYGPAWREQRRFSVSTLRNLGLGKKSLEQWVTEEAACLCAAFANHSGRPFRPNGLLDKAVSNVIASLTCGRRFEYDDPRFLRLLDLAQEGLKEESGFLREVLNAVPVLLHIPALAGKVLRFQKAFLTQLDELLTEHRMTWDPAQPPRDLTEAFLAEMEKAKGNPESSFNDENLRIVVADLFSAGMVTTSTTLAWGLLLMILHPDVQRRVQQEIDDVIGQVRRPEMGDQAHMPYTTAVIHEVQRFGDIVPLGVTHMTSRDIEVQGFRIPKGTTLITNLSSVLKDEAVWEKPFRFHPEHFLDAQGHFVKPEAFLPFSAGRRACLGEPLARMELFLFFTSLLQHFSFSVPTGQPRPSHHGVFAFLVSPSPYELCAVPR
Sequence of CYP3A4 (P08684 whole entry): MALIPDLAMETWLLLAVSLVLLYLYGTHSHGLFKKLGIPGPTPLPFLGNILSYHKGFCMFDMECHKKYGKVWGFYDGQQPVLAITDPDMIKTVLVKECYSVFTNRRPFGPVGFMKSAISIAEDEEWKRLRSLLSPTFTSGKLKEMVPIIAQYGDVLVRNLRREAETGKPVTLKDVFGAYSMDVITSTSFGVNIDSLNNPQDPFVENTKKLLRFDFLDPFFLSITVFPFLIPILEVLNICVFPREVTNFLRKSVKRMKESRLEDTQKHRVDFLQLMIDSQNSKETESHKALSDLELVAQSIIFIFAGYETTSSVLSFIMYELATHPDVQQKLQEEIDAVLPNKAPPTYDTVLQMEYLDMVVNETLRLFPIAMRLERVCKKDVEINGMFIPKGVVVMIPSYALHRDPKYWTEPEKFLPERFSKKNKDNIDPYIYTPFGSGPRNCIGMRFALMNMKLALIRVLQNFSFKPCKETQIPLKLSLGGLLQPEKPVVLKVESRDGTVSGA

With `Cc1cncc(Cc2cc(-c3ccccc3)no2)c1`, the results for the IC50 in series [1] and in series [2] were 5 nM and 4000 nM, respectively. The half-life at 1 µM in series [3] was 30 min. For the same compound, the inhibition at 1 µM at CYP1A2 is 54%; at CYP2B6 it was 3%; at CYP2D6, 0%; on CYP3A4, 61%. Also, the Activity result in the series with Salmonella typhimurium [4] and in the series with Salmonella typhimurium [5] was “Non-Toxic” throughout.
Consider `COc1cncc(Cc2cc(-c3ccccc3)no2)c1`, for which the results for the IC50 in series [1] and in [2] were 2 nM and 1800 nM, respectively. Besides, the half-life at 1 µM in series [3] was 23 min. For the same compound, the inhibition at 1 µM on CYP1A2 stood at 23%; at CYP2B6, 19%; on CYP2D6, 8%; on CYP3A4 it was 33%. The Activity entry in the series on Salmonella typhimurium [4] and in the series on Salmonella typhimurium [5] was “Non-Toxic” each time. Further, the Cmax in series [6] was determined as 27.8 µM.

In general, IC50 refers to the concentration at which inhibition is half-maximal. Read a high IC50 as a need for much substance. What is called half-life is how long it takes for the measured level to halve. One may read the inhibition as the share of the control response that was lost under treatment. As usually defined, the Cmax is the peak of the concentration-time curve.
